Blank lines part the entries; values can stand above or below the compound they belong to.
How the values were obtained:
[1] = molecular target: T1, Disintegrin and metalloproteinase domain-containing protein 17 (Homo sapiens, UniProt P78536); assay: Inhibition of human TACE by fluorescent spectroscopy
[2] = molecular target: T1, Disintegrin and metalloproteinase domain-containing protein 17; assay: Inhibition of human TNF-alpha by fluorescent spectroscopy; assay type: functional
Mus musculus [3] = organism: Mus musculus; assay: Inhibition of NO production in mouse Raw 264.7 cells assessed as No2- accumulation in the medium after 24 hrs; assay type: functional, cell-based
How it was run: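 RAW264.7 cells cultured with inhibitors for 24 h. Supernatant mixed 1:1 with Griess reagent (1% sulfanilamide, 0.1% naphthylethylenediamine dihydrochloride, 2% phosphoric acid), 10 min at room temperature. Absorbance read at 540 nm against a NaNO2 standard curve.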

[4] = Half life in Sprague-Dawley rat at 5 mg/kg, iv; assay type: ADME, organism-based; parameters: dose 5 mg/kg, route intravenous; settings: in vivo
How it was run: (§1)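 Male SD rats (10 weeks old, 285–305 g), cannulated in the right jugular vein, dosed iv or po with compound in saline, N = 3 per route. Blood drawn through the cannula at set times over 24 h and spun for plasma. Acetonitrile protein precipitation with carbamazepine internal standard, LC/MS/MS in positive MRM mode, non-compartmental analysis.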

[5] = Half life in Sprague-Dawley rat at 30 mg/kg, po; assay type: ADME, organism-based; parameters: dose 30 mg/kg, route oral; settings: in vivo; how it was run: as §1
[6] = Mean residence time (infinity) in Sprague-Dawley rat at 5 mg/kg, iv; assay type: ADME, organism-based; parameters: dose 5 mg/kg, route intravenous; settings: in vivo; how it was run: as §1
[7] = Mean residence time (infinity) in Sprague-Dawley rat at 30 mg/kg, po; assay type: ADME, organism-based; parameters: dose 30 mg/kg, route oral; settings: in vivo; how it was run: as §1
[8] = Oral bioavailability in Sprague-Dawley rat at 30 mg/kg, po; assay type: ADME, organism-based; settings: in vivo; how it was run: as §1
Rattus norvegicus [9] = assay: Antiinflammatory activity in Sprague-Dawley rat assessed as inhibition of carrageenan-induced paw edema at 30 mg/kg, ip administered 30 mins before carrageenan challenge measured at 6 hrs; assay type: functional; parameters: scale not given: the % may be the effect or the level left; settings: route intraperitoneal
How it was run: (§2)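 SD rats (150 g, 5 weeks, SPF), five per group: vehicle, indomethacin 10 mg/kg (DMSO/Tween 80/H2O 1:4:95) as positive control, or compound at 30 or 100 mg/kg (ethanol/PEG 400-based vehicle), given ip. Ankle thickness measured by caliper; swelling expressed as % increase over pre-treatment thickness. Inhibition taken relative to vehicle at 6 h and later time point.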

Rattus norvegicus [10] = assay: Antiinflammatory activity in Sprague-Dawley rat assessed as inhibition of carrageenan-induced paw edema at 100 mg/kg, ip administered 30 mins before carrageenan challenge measured at 6 hrs; assay type: functional; parameters: scale not given: the % may be the effect or the level left; settings: route intraperitoneal; how it was run: as §2
Rattus norvegicus [11] = assay: Antiinflammatory activity in Sprague-Dawley rat assessed as inhibition of carrageenan-induced paw edema at 30 mg/kg, ip administered 30 mins before carrageenan challenge measured at 12 hrs; assay type: functional; parameters: scale not given: the % may be the effect or the level left; settings: route intraperitoneal; how it was run: as §2
Rattus norvegicus [12] = assay: Antiinflammatory activity in Sprague-Dawley rat assessed as inhibition of carrageenan-induced paw edema at 100 mg/kg, ip administered 30 mins before carrageenan challenge measured at 12 hrs; assay type: functional; parameters: scale not given: the % may be the effect or the level left; settings: route intraperitoneal; how it was run: as §2
Interstitial collagenase = molecular target: T2, Interstitial collagenase (Homo sapiens, UniProt P03956); assay: Inhibition of human MMP1 in cell-free system by fluorescent spectroscopy
T2 sequence (P03956 whole entry): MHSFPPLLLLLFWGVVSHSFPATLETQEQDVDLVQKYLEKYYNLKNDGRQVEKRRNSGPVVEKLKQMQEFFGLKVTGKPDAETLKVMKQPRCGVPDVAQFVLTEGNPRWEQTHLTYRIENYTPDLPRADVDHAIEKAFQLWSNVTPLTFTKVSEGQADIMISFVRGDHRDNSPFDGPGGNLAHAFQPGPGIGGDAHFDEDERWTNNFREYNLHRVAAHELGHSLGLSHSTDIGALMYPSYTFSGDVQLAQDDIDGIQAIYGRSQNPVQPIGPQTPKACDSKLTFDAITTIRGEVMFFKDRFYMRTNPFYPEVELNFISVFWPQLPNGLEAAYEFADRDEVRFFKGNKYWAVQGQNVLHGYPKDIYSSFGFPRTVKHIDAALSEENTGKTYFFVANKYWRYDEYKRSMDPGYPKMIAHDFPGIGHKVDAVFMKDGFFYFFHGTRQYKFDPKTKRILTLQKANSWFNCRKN

Stromelysin-1 = Stromelysin-1 (Homo sapiens, UniProt P08254); assay: Inhibition of human MMP3 in cell-free system by fluorescent spectroscopy
How it was run: (§3)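 Recombinant human MMP-3 or MMP-9 catalytic domain with fluorogenic quenched peptide Mca-Pro-Leu-Gly-Leu-Dpa-Ala-Arg-NH2. Cleavage followed as fluorescence increase (excitation 324, emission 420). Rate of emission change taken as enzyme activity; IC50 values are means of three experiments.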

[13] = molecular target: Matrix metalloproteinase-9 (Homo sapiens, UniProt P14780); assay: Inhibition of human MMP9 in cell-free system by fluorescent spectroscopy; how it was run: as §3
Mus musculus [14] = assay: Inhibition of LPS-alpha induced TNF-alpha production in BALB/c mouse assessed as decreased plasma TNF level at 30 mg/kg, po administered post LPS challenge measured after 60 mins by ELISA; assay type: functional; settings: 1 h
How it was run: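 BALB/c mice (7–9 weeks), four per group, fasted 24 h. LPS given ip; compound given orally at 30 mg/kg ([…]). Serum collected from the heart and TNF-α measured by ELISA; percent inhibition reported.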

[15] = Half life in human liver microsomes at 40 uM by LC/MS/MS; assay type: ADME, Microsome
How it was run: (§4)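 Compound at 40 µM with human liver microsomes (1 mg/mL), preincubated 5 min at 37 °C, then started with NADPH (1 mM final). Aliquots taken at 0, 15, 45 and 80 min and quenched with ice-cold acetonitrile containing carbamazepine internal standard. Centrifuged, then LC/MS/MS for parent; half-life and microsomal clearance derived.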

[16] = Metabolic stability in human liver microsomes at 40 uM by LC/MS/MS; assay type: ADME, Microsome; how it was run: as §4
[17] = Tmax in Sprague-Dawley rat at 30 mg/kg, po; assay type: ADME, organism-based; parameters: dose 30 mg/kg, route oral; settings: in vivo; how it was run: as §1
[18] = Cmax in Sprague-Dawley rat at 30 mg/kg, po; assay type: ADME, organism-based; parameters: dose 30 mg/kg, route oral; settings: in vivo; how it was run: as §1
[19] = AUC (0 to infinity) in Sprague-Dawley rat at 5 mg/kg, iv; assay type: ADME, organism-based; parameters: time infinity, dose 5 mg/kg, route intravenous; settings: plasma; how it was run: as §1
[20] = AUC (0 to infinity) in Sprague-Dawley rat at 30 mg/kg, po; assay type: ADME, organism-based; parameters: time infinity, dose 30 mg/kg, route oral; settings: plasma; how it was run: as §1
[21] = Clearance in Sprague-Dawley rat at 5 mg/kg, iv; assay type: ADME, organism-based; parameters: dose 5 mg/kg, route intravenous; settings: in vivo; how it was run: as §1
[22] = Volume of distribution at steady state in Sprague-Dawley rat at 5 mg/kg, iv; assay type: ADME, organism-based; parameters: dose 5 mg/kg, route intravenous; settings: in vivo, read-out: Vdss; how it was run: as §1

T1 sequence (P78536 whole entry, the tested form may be a part): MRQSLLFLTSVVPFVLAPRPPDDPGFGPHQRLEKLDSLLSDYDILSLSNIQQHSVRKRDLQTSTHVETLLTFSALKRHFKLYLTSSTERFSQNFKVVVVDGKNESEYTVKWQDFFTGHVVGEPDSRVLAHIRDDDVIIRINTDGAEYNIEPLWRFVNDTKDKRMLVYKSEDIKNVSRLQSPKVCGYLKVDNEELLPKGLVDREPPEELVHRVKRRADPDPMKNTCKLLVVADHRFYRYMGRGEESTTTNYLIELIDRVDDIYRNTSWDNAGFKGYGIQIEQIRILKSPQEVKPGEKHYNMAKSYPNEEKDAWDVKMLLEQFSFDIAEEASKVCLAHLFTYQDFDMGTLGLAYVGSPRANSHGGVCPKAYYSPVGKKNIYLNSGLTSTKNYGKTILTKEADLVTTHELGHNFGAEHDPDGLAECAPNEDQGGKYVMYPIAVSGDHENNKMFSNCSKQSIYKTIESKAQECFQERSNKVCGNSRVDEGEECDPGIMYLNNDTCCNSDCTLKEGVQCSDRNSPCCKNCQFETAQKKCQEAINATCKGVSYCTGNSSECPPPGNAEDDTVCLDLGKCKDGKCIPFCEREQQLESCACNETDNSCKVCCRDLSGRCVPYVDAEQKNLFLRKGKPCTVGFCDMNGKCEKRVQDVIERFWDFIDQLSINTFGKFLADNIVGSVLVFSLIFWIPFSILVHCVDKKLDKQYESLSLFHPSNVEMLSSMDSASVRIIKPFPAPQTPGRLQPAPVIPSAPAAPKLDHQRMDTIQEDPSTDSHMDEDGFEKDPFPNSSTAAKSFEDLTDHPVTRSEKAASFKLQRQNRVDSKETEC
Matrix metalloproteinase-9, sequence (P14780 whole entry): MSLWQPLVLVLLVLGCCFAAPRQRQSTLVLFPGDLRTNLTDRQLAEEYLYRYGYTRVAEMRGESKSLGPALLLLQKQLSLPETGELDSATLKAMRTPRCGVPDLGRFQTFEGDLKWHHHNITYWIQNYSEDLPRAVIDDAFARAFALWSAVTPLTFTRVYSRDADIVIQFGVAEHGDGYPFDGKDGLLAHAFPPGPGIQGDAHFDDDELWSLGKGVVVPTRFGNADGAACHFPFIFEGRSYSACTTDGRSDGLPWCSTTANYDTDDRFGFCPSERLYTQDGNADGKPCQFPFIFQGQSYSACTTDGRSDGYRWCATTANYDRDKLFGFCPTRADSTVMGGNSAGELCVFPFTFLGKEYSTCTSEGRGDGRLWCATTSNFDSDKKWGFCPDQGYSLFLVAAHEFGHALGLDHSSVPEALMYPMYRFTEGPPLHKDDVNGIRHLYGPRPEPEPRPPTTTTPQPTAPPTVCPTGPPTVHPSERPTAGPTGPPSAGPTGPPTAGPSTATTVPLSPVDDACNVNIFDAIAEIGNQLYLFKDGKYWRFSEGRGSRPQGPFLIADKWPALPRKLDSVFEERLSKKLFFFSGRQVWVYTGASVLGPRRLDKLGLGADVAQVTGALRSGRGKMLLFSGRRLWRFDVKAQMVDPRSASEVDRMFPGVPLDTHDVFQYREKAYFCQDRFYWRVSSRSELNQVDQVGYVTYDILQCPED
Stromelysin-1, sequence (P08254 whole entry, the tested form may be a part): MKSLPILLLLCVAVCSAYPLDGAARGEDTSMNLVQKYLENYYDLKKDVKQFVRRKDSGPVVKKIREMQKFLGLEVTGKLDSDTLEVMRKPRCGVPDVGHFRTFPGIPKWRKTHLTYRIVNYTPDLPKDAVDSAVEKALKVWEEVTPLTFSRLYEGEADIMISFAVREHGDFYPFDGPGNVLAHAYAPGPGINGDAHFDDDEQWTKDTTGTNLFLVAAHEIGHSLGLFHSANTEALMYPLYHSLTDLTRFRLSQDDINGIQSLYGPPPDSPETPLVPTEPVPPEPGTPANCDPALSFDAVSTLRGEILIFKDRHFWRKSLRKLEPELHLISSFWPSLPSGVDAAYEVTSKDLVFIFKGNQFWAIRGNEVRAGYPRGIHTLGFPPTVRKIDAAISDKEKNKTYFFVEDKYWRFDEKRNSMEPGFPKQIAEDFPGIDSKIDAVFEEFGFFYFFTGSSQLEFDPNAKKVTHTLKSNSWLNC

Compound: Cc1ccc2oc(=O)c(CC(Cc3ccc(OCCN4CCCCC4)cc3)C(=O)NO)cc2c1 (stereo not given)
- IC50 [1]: 10.9 nM
- IC50 [2]: 1500 nM
- IC50 (Mus musculus [3]): Not Active

Compound: Cc1ccc2oc(=O)c(CC(CCc3ccc(OCCN4CCCCC4)cc3)C(=O)NO)cc2c1 (stereo not given)
- IC50 [1]: 1.04 nM
- IC50 [2]: 200 nM
- IC50 (Mus musculus [3]): Not Active

Compound: Cc1ccc2oc(=O)c(CC(CCCc3ccc(OCCN4CCCCC4)cc3)C(=O)NO)cc2c1 (stereo not given)
- IC50 [1]: 1.07 nM
- IC50 [2]: 320 nM
- IC50 (Mus musculus [3]): Not Active

Compound: Cc1ccc2oc(=O)c(CC(CCc3ccc(OCCN(C)C)cc3)C(=O)NO)cc2c1 (stereo not given)
- IC50 [1]: 0.66 nM
- IC50 [2]: 110 nM
- IC50 (Mus musculus [3]): Not Active

Compound: Cc1ccc2oc(=O)c(CC(CCCCc3ccccc3)C(=O)NO)cc2c1 (stereo not given)
- IC50 [1]: 32.8 nM
- IC50 [2]: > 3000 nM
- IC50 (Mus musculus [3]): Not Active

Compound: Cc1ccc2oc(=O)c(CC(CCc3cccc(OCCN4CCCCC4)c3)C(=O)NO)cc2c1 (stereo not given)
- IC50 [1]: 0.9 nM
- IC50 [2]: 240 nM
- IC50 (Mus musculus [3]): Not Active

Compound: Cc1ccc2oc(=O)c(CC(Cc3cccc(OCCN4CCCCC4)c3)C(=O)NO)cc2c1 (stereo not given)
- IC50 [1]: 1.07 nM
- IC50 [2]: 260 nM
- IC50 (Mus musculus [3]): Not Active

Compound: CCN(CC)CCOc1ccc(CCC(Cc2cc3cc(C)ccc3oc2=O)C(=O)NO)cc1 (stereo not given)
- IC50 [1]: 0.53 nM
- IC50 [2]: 140 nM
- IC50 (Mus musculus [3]): Not Active

Compounds with a lower IC50 [1], results first:

- IC50 [1]: 0.27 nM
- IC50 [2]: 230 nM
- IC50 (Mus musculus [3]): Not Active
Compound: Cc1ccc2oc(=O)c(CC(CCCc3cccc(OCCN4CCCCC4)c3)C(=O)NO)cc2c1 (stereo not given)

- half-life [4]: 2.8 h
- half-life [5]: 3.19 h
- MRT inf [6]: 1.14 h
- MRT inf [7]: 2.9 h
- bioavailability [8]: 41.6%
- IC50 [1]: 0.28 nM
- IC50 [2]: 60 nM
- IC50 (Mus musculus [3]): Not Active
- IC50 (Interstitial collagenase): 557 nM
- IC50 (Stromelysin-1): 8.7 nM
- IC50 [13]: 23 nM
- half-life at 40 µM [15]: 1.22 h
- microsomal CLint at 40 µM [16]: 9.5 µL/min/mg
- Tmax [17]: 2 h
- Cmax [18]: 1140 ng/mL
- AUC(0-inf) [19]: 1880 ng·h/mL
- AUC(0-inf) [20]: 4690 ng·h/mL
- clearance [21]: 44.3 mL/min/kg
- Vd [22]: 3.04 L/kg
Compound: CCN(CC)CCOc1ccc(CCC(Cc2cc3ccc(C)cc3oc2=O)C(=O)NO)cc1 (stereo not given)
- Activity (Rattus norvegicus [9]): 8%
- Activity (Rattus norvegicus [10]): 20%
- Activity (Rattus norvegicus [11]): 14%
- Activity (Rattus norvegicus [12]): 35%
- inhibition in vivo at 30 mg/kg (Mus musculus [14]): 74%

- IC50 [1]: 0.5 nM
- IC50 [2]: 520 nM
- IC50 (Mus musculus [3]): Not Active
Compound: Cc1ccc2oc(=O)c(CC(Cc3ccccc3)C(=O)NO)cc2c1 (stereo not given)

- IC50 [1]: 0.46 nM
- IC50 [2]: 70 nM
- IC50 (Mus musculus [3]): Not Active
Compound: CCN(CC)CCOc1ccc(CCC(Cc2cc3ccc(F)cc3oc2=O)C(=O)NO)cc1 (stereo not given)

- IC50 [1]: 0.3 nM
- IC50 [2]: 920 nM
- IC50 (Mus musculus [3]): Not Active
Compound: Cc1ccc2oc(=O)c(CC(CCc3ccc(O)cc3)C(=O)NO)cc2c1 (stereo not given)

Reference: ChEMBL document CHEMBL1629442, “Structure based optimization of chromen-based TNF-α converting enzyme (TACE) inhibitors on S1' pocket and their quantitative structure-activity relationship (QSAR) study” (Bioorg Med Chem, 2010)
